Bioassay records: PubChem, Broad Institute
FGF22 binding: shifts melting point of recombinant human FGF22; Q9HCT0; recombinant FGF22 thermal shift, SYPRO orange fluorescence; percent of sucrose octasulfate shift, DMSO zero; activity (Tm shift, normalised), % at 9.99 µM; hit rate 1.5% among 340,000;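 active = mean Tm shift, scaled 0 neutral to 100 positive control, at about 1.3% or above, every replicate too, limit read from the data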
Target sequence (Q9HCT0 whole entry, looked up): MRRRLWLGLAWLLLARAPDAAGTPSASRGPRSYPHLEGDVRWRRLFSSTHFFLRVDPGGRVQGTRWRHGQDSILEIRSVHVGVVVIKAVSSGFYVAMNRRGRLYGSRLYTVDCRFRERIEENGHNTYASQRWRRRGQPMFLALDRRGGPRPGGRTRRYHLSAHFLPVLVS
E-selectin induc: induces E-selectin expression in human endothelial cells. HUVEC E-selectin immunofluorescence imaging; normalized: neutral wells 0, TNF-alpha wells 100. AID 686992. P16581. hit rate 0.37% among 260,000. activation, % at 7.58 µM;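 active = mean E-selectin-positive cell signal at least 10% of the positive control, reached in at least 60% of replicates, without over 20% cell loss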
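Material: HUVEC primary endothelial cells; Amount: 3,000 cells per well; Dosing: single concentration; Medium: EGM-2 growth medium on 0.1% gelatin-coated wells; Read-out basis: percent E-selectin-positive cells; Signal: immunofluorescence imaging; Control set: TNF-alpha, DMSO.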
miR122 inh: blocks miR-122 activity in Huh7 sensor cells; Huh7 miR-122 Renilla luciferase sensor, 48 h; neutral wells = 0, positive control = 100; activation (reporter increase), % at 12.5 µM; hit rate 0.3% among 340,000; AID 602342;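 active = mean replicate activation score at least 90 and every replicate individually at or above 90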;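 note: higher luciferase means less miR-122 activity so hits act as miR-122 inhibitors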
S100A4 MyoIIA: S100A4-myosin IIA interaction inhibition; P26447; S100A4/TAMRA-MyoIIA peptide fluorescence polarization; inhibition, % at 10.7 µM; hit rate 0.14% among 360,000;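 active = mean inhibition of at least 70% across replicates, with every replicate also reaching that level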
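assay system = human S100A4 monomer with TAMRA-labelled myosin IIA peptide | also added = labelled myosin peptide probe, 5 nM | incubation = 5 min between mix addition and reading | control set = DMSO and TFP controls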
SIRT5 block: sirtuin-5 (human) deacylase inhibition | inhibition, % at 15 µM | Purified SirT5, succinyl-peptide AMC, trypsin-coupled fluorescence | hit rate 1.1% among 330,000 | AID 652115; in the data active = inhibition above about 15%
Target sequence (Q9NXA8 whole entry, looked up): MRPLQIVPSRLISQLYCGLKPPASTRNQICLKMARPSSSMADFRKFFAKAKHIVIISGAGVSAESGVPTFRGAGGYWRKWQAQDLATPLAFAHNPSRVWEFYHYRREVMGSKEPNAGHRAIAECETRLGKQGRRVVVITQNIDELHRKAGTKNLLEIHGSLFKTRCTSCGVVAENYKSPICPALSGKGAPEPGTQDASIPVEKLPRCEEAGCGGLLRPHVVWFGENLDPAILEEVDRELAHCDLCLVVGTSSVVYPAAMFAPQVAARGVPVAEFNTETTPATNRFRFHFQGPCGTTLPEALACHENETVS
Of the large screens only hits and unclear results are named; the others gave an inactive call; [ ] = remark or other dose. Compounds with a hit are over-represented: about 2.5% of the library has one in this group of screens.

Cc1ccc(S(=O)(=O)N(C)C[C@@H]2OCCCC[C@H](C)Oc3ccc(NS(=O)(=O)c4ccc(F)cc4)cc3C(=O)N([C@H](C)CO)C[C@@H]2C)cc1	SIRT5 block 26
COC(=O)CNC(c1ccccc1)c1cc(Br)ccc1NC(C)=O (centres undefined)	FGF22 binding 43.1
CCN(CC)CCN1C(=O)C2C(C(=O)Nc3cccc(C)c3)C3C=CC2(O3)C1C(=O)NC1CCCC(C)C1C (centres undefined)	SIRT5 block 19.0 (no result: E-selectin induc)
CCOc1ccc(S(=O)(=O)Nc2cc(C)ccn2)c2ccccc12	miR122 inh 237 (no result: FGF22 binding, E-selectin induc, S100A4 MyoIIA, SIRT5 block)
C[C@H](CO)N1C[C@H](C)[C@@H](CN(C)Cc2ccc(C(F)(F)F)cc2)Oc2c(NC(=O)c3nc4ccccc4s3)cccc2C1=O	miR122 inh inconclusive, SIRT5 block 15.6
COCCOC(=O)N1C(=O)[C@@]2(c3cc(C#CCC(C(=O)OC)C(=O)OC)ccc31)[C@H](c1ccccc1OCCO)N1[C@H](c3ccccc3)[C@H](c3ccccc3)OC(=O)[C@H]1[C@@H]2C(=O)N1CCN(c2ncccn2)CC1	none (no result: E-selectin induc, miR122 inh)
C[C@@H]1CN([C@H](C)CO)C(=O)c2cc(NC(=O)Cc3ccccc3)ccc2O[C@@H](C)CCCCO[C@@H]1CN(C)C(=O)Nc1cccc2ccccc12	none
CC(C)C(C(=O)NCc1ccco1)N(CC1CCCO1)C(=O)CNS(=O)(=O)c1ccccc1 (centres undefined)	FGF22 binding 43 (no result: E-selectin induc)
COc1ccccc1-c1ccc2c(c1)O[C@@H](CN(C)CC1CC1)[C@H](C)CN([C@@H](C)CO)S2(=O)=O	none (no result: FGF22 binding, S100A4 MyoIIA, SIRT5 block)
CN1c2ccc(-c3cccc(F)c3)cc2[C@H]2[C@H](CCN2C(=O)c2ccccc2F)[C@H]1CO	miR122 inh 107[16.7 µM], S100A4 MyoIIA 89
CCOc1ccc(C(=O)Nc2cc(NC(=O)c3ccc(OCC)c(Cl)c3)cc(C(=O)O)c2)cc1Cl	SIRT5 block 15.3 (no result: E-selectin induc)
C[C@H](CO)N1C[C@H](C)[C@H](CN(C)S(=O)(=O)c2cn(C)cn2)Oc2ccc(NC(=O)C3CC3)cc2CC1=O	none
COCC(=O)Nc1ccc2c(c1)C(=O)N(C)C[C@@H](OC)[C@@H](C)CN(Cc1ccncc1)[C@@H](C)CO2	none
COC(=O)[C@]1(C)N[C@H](CN(C)C(=O)c2ccccc2)[C@@H]2C(=O)N(Cc3ccccc3)C(=O)[C@@H]21	none (no result: miR122 inh, SIRT5 block)
COc1ccc(CCNC(=O)Cc2nn(C)c(=O)c3ccccc23)cc1OC	none (no result: FGF22 binding, E-selectin induc, S100A4 MyoIIA, SIRT5 block)
O=S(=O)(Cc1ccccc1)NCC[C@H]1CC[C@@H](NS(=O)(=O)c2ccc(F)cc2)[C@@H](CO)O1	none (no result: miR122 inh)
COc1ccccc1C(=O)Nc1ccc2c(c1)C(=O)N(C)[C@H]1CC[C@H](CC(=O)NCc3ccc(Cl)c(Cl)c3)O[C@H]1CO2	miR122 inh 307.8[16.7 µM]
C/C=C/c1cnc2c(c1)C(=O)N([C@H](C)CO)C[C@@H](C)[C@H](CN(C)C(=O)C1CCOCC1)O2	none
O=C(c1ccc(-c2ccccc2)cc1)C1CCCN(C(=O)Cn2cncn2)C1 (centres undefined)	FGF22 binding 43
N#Cc1ccc(-c2ccc3c(c2)[C@@H]2[C@@H](CCN2C(=O)c2ccncc2)[C@H](CO)N3)cc1	none
C[C@H](CO)N1C[C@H](C)[C@H](CN(C)Cc2ccccc2)Oc2ccc(NC(=O)CCN3CCOCC3)cc2CC1=O	none
Cc1ccsc1/C=C1/SC(=O)N(CC(=O)N2CCOCC2)C1=O	none (no result: FGF22 binding, E-selectin induc, S100A4 MyoIIA, SIRT5 block)
C[C@@H]1CN([C@H](C)CO)C(=O)c2cccc(NC(=O)Nc3ccc(F)cc3)c2O[C@H]1CN(C)Cc1ccc(C(=O)O)cc1	none
Nn1c(C2CCCCC2)nc2ccccc2c1=O	none
Cc1cccc(NC(=O)Nc2ccc3c(c2)C(=O)N(C)[C@@H]2CC[C@H](CC(=O)NCc4ccccc4Cl)O[C@@H]2CO3)c1	none
O=C(COC(=O)Cc1ccc(Br)cc1)NC1CCCC1	FGF22 binding 43.2 (no result: SIRT5 block)
CCCC(=O)N1CC2(CCN(Cc3cccnc3)CC2)c2c([nH]c3cc(OC)ccc23)[C@H]1CO	none (no result: FGF22 binding, miR122 inh, S100A4 MyoIIA, SIRT5 block)
COC(=O)C(CC#Cc1ccc2c(c1)[C@]1(C(=O)N2)[C@H](c2ccc(OCCO)cc2)N2[C@H](c3ccccc3)[C@H](c3ccccc3)OC(=O)[C@H]2[C@@H]1C(=O)N1CCc2cc(OC)c(OC)cc2C1)C(=O)OC	none (no result: E-selectin induc, miR122 inh)
COc1cccc(S(=O)(=O)N[C@@H]2C=C[C@@H](CC(=O)NCc3ccccc3)O[C@@H]2CO)c1	none (no result: miR122 inh)
N#Cc1cccc(-c2ccc3c(c2)[C@@H]2[C@@H](CCN2C(=O)c2ccncc2)[C@@H](CO)N3)c1	S100A4 MyoIIA 98
CCN(CC)S(=O)(=O)c1ccc(N/N=C/c2ccc(O)cc2)nc1	none (no result: E-selectin induc, SIRT5 block)
O=C(c1cccc(F)c1)N1C[C@H]2[C@@H](c3ccccc31)[C@@H](CO)N2C(=O)c1ccc(F)cc1	miR122 inh 192[16.7 µM]
O=C(NC1CCCC1)c1cc2c(ccc3ccccc32)o1	none (no result: FGF22 binding, E-selectin induc, S100A4 MyoIIA, SIRT5 block)
Cc1ccc(S(=O)(=O)N2CCOC2CNC(=O)C(=O)NCCc2c[nH]c3ccccc23)cc1 (centres undefined)	FGF22 binding 44 (no result: E-selectin induc, miR122 inh)
O=C(c1cc(=O)c2ccccc2o1)N1CCN(c2cccc(Cl)c2)CC1	FGF22 binding 43.3 (no result: E-selectin induc, miR122 inh)
C[C@H]1CN([C@@H](C)CO)C(=O)c2cc(NC(=O)c3ccncc3)ccc2O[C@@H]1CN(C)Cc1ccccc1	none
